Consider four molecules from ChEMBL document CHEMBL1777700, “Inhibition of multi-drug resistant HIV-1 reverse transcriptase by nucleoside β-triphosphates” (Bioorg Med Chem Lett, 2011).

Assay [1] concerns the target Human immunodeficiency virus type 1 reverse transcriptase (Human immunodeficiency virus 1) (UniProt Q72547). Description: Inhibition of NNRTI-resistant HIV1 recombinant reverse transcriptase p66/p51 heterodimer up to 1 mM after 10 mins by gel-based radiolabeled primer extension assay. The method, boiled down: (§1)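 Purified p66/p51 HIV-1 RT (10 nM) was added to start reactions containing 50 nM of a 40 nt DNA template annealed to a 5′ end-labeled 22 nt DNA primer. The mix held 200 μM dNTPs, 10 mM Tris-HCl pH 8.0, 80 mM NaCl and 6 mM MgCl2. Reactions ran 10 min at 37 °C and were stopped with formamide gel-loading buffer. Inhibitor was tested at 10 nM–1 mM in tenfold steps, with a no-inhibitor lane.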

For assay [2] the target is unchanged. The assay can be described thus: Inhibition of wild type HIV1 recombinant reverse transcriptase p66/p51 heterodimer […] after 10 mins by gel-based radiolabeled primer extension assay.
Assay [3] has as its system Human immunodeficiency virus type 1 reverse transcriptase (Human immunodeficiency virus 1), Q72547 [M184V,K65R,Y115F]. The assay can be described thus: Inhibition of NRTI-resistant HIV1 recombinant reverse transcriptase p66/p51 M184V/K65R/Y115F mutant at 100 uM after 10 mins by gel-based radiolabeled primer extension assay. In short, it runs like this: as §1
Assay [4] has as its target Human immunodeficiency virus type 1 reverse transcriptase (Human immunodeficiency virus 1) (UniProt Q72547). Description: Inhibition of wild type HIV1 recombinant reverse transcriptase p66/p51 heterodimer at 10 to 100 uM after 10 mins by gel-based radiolabeled primer extension assay. In short, it runs like this:
as §1

For assay [5] the target is unchanged. Description: Inhibition of NNRTI-resistant HIV1 recombinant reverse transcriptase p66/p51 heterodimer at 10 nM to 10 uM after 10 mins by gel-based radiolabeled primer extension assay.
Assay [6] shares this target. Description: Inhibition of NNRTI-resistant HIV1 recombinant reverse transcriptase p66/p51 heterodimer at 100 uM after 10 mins by gel-based radiolabeled primer extension assay. In short, it runs like this: as §1
The target is the same in assay [7]. Description: Inhibition of wild type HIV1 recombinant reverse transcriptase p66/p51 heterodimer at 10 nM after 10 mins by gel-based radiolabeled primer extension assay. The method, boiled down:
as §1

In assay [8] the test system is Human immunodeficiency virus type 1 reverse transcriptase (Human immunodeficiency virus 1), Q72547 [M184V,K65R,Y115F]. The assay can be described thus: Inhibition of NRTI-resistant HIV1 recombinant reverse transcriptase p66/p51 M184V/K65R/Y115F mutant at 10 uM after 10 mins by gel-based radiolabeled primer extension assay. The method, boiled down:
as §1

Assay [9] has the same test system. The assay can be described thus: Inhibition of NRTI-resistant HIV1 recombinant reverse transcriptase p66/p51 M184V/K65R/Y115F mutant at 10 nM after 10 mins by gel-based radiolabeled primer extension assay. The method, boiled down: as §1

Activity calls are given as the source filed them. No cut-off for these calls is given here.

Turning to `Cc1cn([C@H]2C=C[C@@H](COP(=O)(OP(=O)(O)O)OP(=O)(O)O)O2)c(=O)[nH]c1=O`, the inhibition result in [1], in assay [2], in assay [3] and in assay [4] was “Active” each time.

Turning to `Cc1cn([C@H]2C[C@H](F)[C@@H](COP(=O)(OP(=O)(O)O)OP(=O)(O)O)O2)c(=O)[nH]c1=O`, the inhibition entry in assay [1], in [2], in assay [3] and in assay [4] was “Active” in each case.

`Cc1cn([C@H]2C[C@H](N=[N+]=[N-])[C@@H](COP(=O)(OP(=O)(O)O)OP(=O)(O)O)O2)c(=O)[nH]c1=O`: the inhibition result in assay [5] is “inactive”. The inhibition result in assay [6], in assay [7], in assay [8] and in assay [9] was “Active” in each case.

For the molecule `Nc1ncnc2c1ncn2[C@@H]1O[C@H](COP(=O)(OP(=O)(O)O)OP(=O)(O)O)[C@@H](O)[C@H]1O`, the inhibition result in assay [5] is “inactive”. The inhibition entry in assay [6], in assay [7], in assay [8] and in assay [9] was “Active” throughout.
